The values that follow come from ChEMBL document CHEMBL3352043, “Discovery of small-molecule inhibitors selectively targeting the DNA-binding domain of the human androgen receptor” (J Med Chem, 2014).

Changes are numbered by the printed parent chain. The source made the active and inactive calls. The rule behind the calls is not given here.

Data set [1] has as its target T1, Androgen receptor (Homo sapiens, UniProt P10275).
T1 sequence (P10275 whole entry): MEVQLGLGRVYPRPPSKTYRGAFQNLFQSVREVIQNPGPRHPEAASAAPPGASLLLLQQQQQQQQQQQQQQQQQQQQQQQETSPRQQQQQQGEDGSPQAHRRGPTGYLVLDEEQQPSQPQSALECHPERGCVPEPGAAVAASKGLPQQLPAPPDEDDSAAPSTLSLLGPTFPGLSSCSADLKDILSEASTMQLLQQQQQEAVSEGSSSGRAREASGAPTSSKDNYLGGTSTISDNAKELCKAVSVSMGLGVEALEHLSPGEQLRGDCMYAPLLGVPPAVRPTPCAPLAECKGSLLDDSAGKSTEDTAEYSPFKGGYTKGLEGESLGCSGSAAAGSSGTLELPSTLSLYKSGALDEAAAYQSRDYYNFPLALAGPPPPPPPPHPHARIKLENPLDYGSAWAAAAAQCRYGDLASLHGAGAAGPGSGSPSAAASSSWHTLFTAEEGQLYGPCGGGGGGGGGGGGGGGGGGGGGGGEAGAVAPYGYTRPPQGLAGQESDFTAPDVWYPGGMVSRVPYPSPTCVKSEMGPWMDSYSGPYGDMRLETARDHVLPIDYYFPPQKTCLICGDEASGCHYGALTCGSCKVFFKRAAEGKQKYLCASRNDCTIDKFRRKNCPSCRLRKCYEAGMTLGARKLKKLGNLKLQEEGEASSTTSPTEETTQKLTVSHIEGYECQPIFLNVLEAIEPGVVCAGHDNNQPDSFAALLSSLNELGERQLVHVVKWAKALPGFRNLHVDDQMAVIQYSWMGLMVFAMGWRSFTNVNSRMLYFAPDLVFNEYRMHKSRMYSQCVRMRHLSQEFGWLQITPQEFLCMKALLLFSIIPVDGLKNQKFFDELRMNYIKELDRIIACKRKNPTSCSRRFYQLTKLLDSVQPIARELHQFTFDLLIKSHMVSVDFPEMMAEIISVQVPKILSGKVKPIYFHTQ
Put plainly: Inhibition of androgen receptor transcriptional activity in human LNCaP cells after 3 days by eGFP assay. Format: cell-based.

Data set [2] deals with T1, Androgen receptor. As to the kind of experiment: Inhibition of androgen receptor in human LNCaP cells assessed as inhibition of prostate-specific antigen secretion into media after 3 days. It counts as cell-based.
Data set [3] concerns T2, Androgen receptor (Homo sapiens), P10275 [Q592D].
T2 sequence (whole entry): T1 sequence (P10275 whole entry) with Q592D
Put plainly: Inhibition of human androgen receptor Q592D mutant expressed in human PC3 cells assessed as inhibition of transcription activity after 24 hrs by luciferase reporter gene assay. Format: cell-based. The note with it: PC-3. Put shortly:
(§1)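 PC3 cells were starved 5 days in RPMI 1640 with 5% charcoal-stripped serum and seeded at 5000 cells/well. After 24 h they were cotransfected with AR-V7 or hAR mutant plasmid plus 50 ng ARR3tk-luciferase. At 48 h post-transfection, compounds were added for 24 h with 0.1 nM R1881. Luminescence was read from passive-lysis-buffer lysates; mutant tests used 10 μM.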

Data set [4] has as its target T3, Androgen receptor (Homo sapiens) (UniProt P10275).
T3 sequence (whole entry): T1 sequence (P10275 whole entry)
As to the kind of experiment: Displacement of androgen from androgen receptor (unknown origin) by Polarscreen competitor green assay.

Data set [5] has as its target T3, Androgen receptor (Homo sapiens). As to the kind of experiment: Binding affinity to biotinylated androgen receptor LBD (unknown origin) expressed in Escherichia coli BL21 by biolayer interferometry assay.
Data set [6] shares this target. Put plainly: Inhibition of androgen receptor V7 (unknown origin) expressed in human PC3 cells assessed as inhibition of transcription activity after 24 hrs by luciferase reporter gene assay. Format: cell-based. The note with it: PC-3. Put shortly: as §1
Data set [7] has as its target T4, Estrogen receptor (Homo sapiens) (UniProt P03372).
T4 sequence (whole entry): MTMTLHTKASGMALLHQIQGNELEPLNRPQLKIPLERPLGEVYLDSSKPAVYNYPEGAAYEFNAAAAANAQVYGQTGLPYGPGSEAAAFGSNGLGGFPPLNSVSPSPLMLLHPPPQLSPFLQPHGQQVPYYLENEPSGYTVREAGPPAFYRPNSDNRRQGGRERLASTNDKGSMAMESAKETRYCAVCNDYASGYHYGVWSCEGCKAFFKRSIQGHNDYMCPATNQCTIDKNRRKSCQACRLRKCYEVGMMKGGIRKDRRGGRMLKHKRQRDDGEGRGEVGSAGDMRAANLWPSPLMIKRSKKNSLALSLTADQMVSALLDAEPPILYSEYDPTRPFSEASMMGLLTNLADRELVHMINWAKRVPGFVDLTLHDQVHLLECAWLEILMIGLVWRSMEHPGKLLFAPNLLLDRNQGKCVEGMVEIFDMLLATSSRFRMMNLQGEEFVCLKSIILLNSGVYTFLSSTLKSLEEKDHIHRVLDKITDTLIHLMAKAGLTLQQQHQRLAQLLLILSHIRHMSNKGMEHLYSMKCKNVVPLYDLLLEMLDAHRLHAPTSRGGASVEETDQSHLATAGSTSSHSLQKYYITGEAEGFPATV
Put plainly: Inhibition of ERalpha (unknown origin) transcriptional activity at […]. The gist of the method: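 MCF-7 cells stably carrying an ERE-luciferase reporter were stimulated with 1 nM estradiol and treated with compound. Luciferase luminescence was read from passive-lysis-buffer lysates.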

The nature of data set [8]: Growth inhibition of AR-negative human PC3 cells after 3 days by MTS assay. It counts as cell-based. The settings on record: pc-3, 72 h.

`c1ccc(-c2csc(N3CCOCC3)n2)cc1`: the IC50 was 330 nM on Androgen receptor [1] and 280 nM on Androgen receptor [2]. For the same compound, the inhibition entry in data set [3], in data set [5] and in data set [7] was “inactive” each time. Further, the result in data set [4] was inactive. In data set [6], the inhibition result was “Dose-dependent effect”.

On to `Brc1ncn(-c2csc(N3CCOCC3)n2)c1Br`, for which the figures for the IC50 on Androgen receptor [1] and on Androgen receptor [2] were 120 nM and 170 nM, respectively. In addition, in data set [8], the Activity entry is reported as “Non-toxic”. Moreover, the inhibition result in data set [3], in data set [4] and in data set [7] was “inactive” in each case. The result in data set [5] was inactive. In data set [6], the inhibition result is “Dose-dependent effect”.
